Results reported in ChEMBL document CHEMBL1143542, “Structure-activity relationships of bivalent aminoglycosides and evaluation of their microbiological activities” (2005).
≈ marks a conversion by molar mass, not a printed value.

Key:
Pseudomonas aeruginosa [1] = test: Susceptibility testing against Pseudomonas aeruginosa ATCC 27853; R=Resistant; type: functional, organism-based
In short: (§1)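 Disk diffusion susceptibility profiling of P. aeruginosa reference and clinical isolates against empirically used antipseudomonal antibiotics. Each isolate was categorised as susceptible, intermediate or resistant.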

Pseudomonas aeruginosa [2] = test: Susceptibility testing against Pseudomonas aeruginosa PAE_NUH01; R=Resistant; type: functional, organism-based; in short: as §1
Pseudomonas aeruginosa [3] = test: Susceptibility testing against Pseudomonas aeruginosa PAE_NUH02; R=Resistant; type: functional, organism-based; in short: as §1
Pseudomonas aeruginosa [4] = test: Susceptibility testing against Pseudomonas aeruginosa PAE_NUH03; R=Resistant; type: functional, organism-based; in short: as §1
Pseudomonas aeruginosa [5] = test: Susceptibility testing against Pseudomonas aeruginosa PAE_NUH04; R=Resistant; type: functional, organism-based; in short: as §1
Pseudomonas aeruginosa [6] = test: Susceptibility testing against Pseudomonas aeruginosa PAE_NUH05; R=Resistant; type: functional, organism-based; in short: as §1
Pseudomonas aeruginosa [7] = test: Susceptibility testing against Pseudomonas aeruginosa PAE_NUH06; R=Resistant; type: functional, organism-based; in short: as §1
Pseudomonas aeruginosa [8] = test: Susceptibility testing against Pseudomonas aeruginosa PAE_NUH07; R=Resistant; type: functional, organism-based; in short: as §1
Pseudomonas aeruginosa [9] = test: Susceptibility testing against Pseudomonas aeruginosa PAE_NUH18; R=Resistant; type: functional, organism-based; in short: as §1
Pseudomonas aeruginosa [10] = test: Susceptibility testing against Pseudomonas aeruginosa PAE_NUH19; R=Resistant; type: functional, organism-based; in short: as §1
Pseudomonas aeruginosa [11] = test: Susceptibility testing against Pseudomonas aeruginosa PAE_NUH21; R=Resistant; type: functional, organism-based; in short: as §1
Pseudomonas aeruginosa [12] = test: Susceptibility testing against Pseudomonas aeruginosa PAE_NUH22; R=Resistant; type: functional, organism-based; in short: as §1
Pseudomonas aeruginosa [13] = test: Susceptibility testing against Pseudomonas aeruginosa PAE_NUH23; R=Resistant; type: functional, organism-based; in short: as §1
Pseudomonas aeruginosa [14] = test: Susceptibility testing against Pseudomonas aeruginosa PAE_NUH24; R=Resistant; type: functional, organism-based; in short: as §1
Pseudomonas aeruginosa [15] = test: Susceptibility testing against Pseudomonas aeruginosa PAE_NUH25; S=Susceptible; type: functional, organism-based
In short: (§2)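 Disk diffusion susceptibility profiling against a panel of empirically used antipseudomonal antibiotics. Each strain was categorised as susceptible (S) or intermediate (I).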

Pseudomonas aeruginosa [16] = test: Susceptibility testing against Pseudomonas aeruginosa PAE_NUH17; S=Susceptible; type: functional, organism-based; in short: as §2
Pseudomonas aeruginosa [17] = test: Susceptibility testing against Pseudomonas aeruginosa PAE_NUH20; S=Susceptible; type: functional, organism-based; in short: as §2
Pseudomonas aeruginosa [18] = test: In vitro minimum inhibitory concentration against Pseudomonas aeruginosa PAO-1; type: functional
In short: (§3)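 Broth microdilution following CLSI M100-S12. Stocks were 10 mg/mL in water, diluted in Mueller–Hinton broth to a top level of 128, then serially 2-fold in plates. Bacteria in cation-adjusted Mueller–Hinton broth were mixed 1:1 with drug and incubated 16–20 h at 35 °C. MIC was the lowest concentration with no visible growth. Run in duplicate with no-antibiotic and no-inoculum (sterility) controls.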

Staphylococcus aureus [19] = test: In vitro minimum inhibitory concentration against Staphylococcus aureus MRSA 3359; type: functional; in short: as §3
Pseudomonas aeruginosa [20] = test: In vitro minimum inhibitory concentration against Pseudomonas aeruginosa ATCC 27853; type: functional; in short: as §3
Staphylococcus aureus [21] = test: In vitro minimum inhibitory concentration against Staphylococcus aureus ATCC 29213; type: functional; in short: as §3
Pseudomonas aeruginosa [22] = test: Minimum inhibitory concentration against Pseudomonas aeruginosa PAE_NUH01; type: functional; in short: as §3
Pseudomonas aeruginosa [23] = test: Minimum inhibitory concentration against Pseudomonas aeruginosa PAE_NUH02; type: functional; in short: as §3
Pseudomonas aeruginosa [24] = test: Minimum inhibitory concentration against Pseudomonas aeruginosa PAE_NUH03; type: functional; in short: as §3
Pseudomonas aeruginosa [25] = test: Minimum inhibitory concentration against Pseudomonas aeruginosa PAE_NUH04; type: functional; in short: as §3
Pseudomonas aeruginosa [26] = test: Minimum inhibitory concentration against Pseudomonas aeruginosa PAE_NUH05; type: functional; in short: as §3
Pseudomonas aeruginosa [27] = test: Minimum inhibitory concentration against Pseudomonas aeruginosa PAE_NUH06; type: functional; in short: as §3
Pseudomonas aeruginosa [28] = test: Minimum inhibitory concentration against Pseudomonas aeruginosa PAE_NUH07; type: functional; in short: as §3
Pseudomonas aeruginosa [29] = test: Minimum inhibitory concentration against Pseudomonas aeruginosa PAE_NUH17; type: functional; in short: as §3
Pseudomonas aeruginosa [30] = test: Minimum inhibitory concentration against Pseudomonas aeruginosa PAE_NUH18; type: functional; in short: as §3
Pseudomonas aeruginosa [31] = test: Minimum inhibitory concentration against Pseudomonas aeruginosa PAE_NUH19; type: functional; in short: as §3
Pseudomonas aeruginosa [32] = test: Minimum inhibitory concentration against Pseudomonas aeruginosa PAE_NUH21; type: functional; in short: as §3
Pseudomonas aeruginosa [33] = test: Minimum inhibitory concentration against Pseudomonas aeruginosa PAE_NUH22; type: functional; in short: as §3
Enterococcus faecalis = test: In vitro minimum inhibitory concentration against Enterococcus faecalis 29212; type: functional; in short: as §3
Escherichia coli = test: In vitro minimum inhibitory concentration against Escherichia coli ATCC 25922; type: functional; in short: as §3
Pseudomonas aeruginosa [34] = test: Minimum inhibitory concentration against Pseudomonas aeruginosa PAE_NUH23; type: functional; in short: as §3
Pseudomonas aeruginosa [35] = test: Minimum inhibitory concentration against Pseudomonas aeruginosa PAE_NUH24; type: functional; in short: as §3
Pseudomonas aeruginosa [36] = test: Minimum inhibitory concentration against Pseudomonas aeruginosa PAE_NUH25; type: functional; in short: as §3
Pseudomonas aeruginosa [37] = test: Minimum inhibitory concentration against Pseudomonas aeruginosa ATCC 27853; type: functional; in short: as §3
Pseudomonas aeruginosa [38] = test: Minimum inhibitory concentration against Pseudomonas aeruginosa PAE_NUH20; type: functional; in short: as §3

COc1cc(Cc2cnc(N)nc2N)cc(OC)c1OC.Cc1cc(NS(=O)(=O)c2ccc(N)cc2)no1
Activity (Pseudomonas aeruginosa [1]): Resistant | Activity (Pseudomonas aeruginosa [2]): Resistant | Activity (Pseudomonas aeruginosa [3]): Resistant | Activity (Pseudomonas aeruginosa [4]): Resistant | Activity (Pseudomonas aeruginosa [5]): Resistant | Activity (Pseudomonas aeruginosa [6]): Resistant | Activity (Pseudomonas aeruginosa [7]): Resistant | Activity (Pseudomonas aeruginosa [8]): Resistant | Activity (Pseudomonas aeruginosa [9]): Resistant | Activity (Pseudomonas aeruginosa [10]): Resistant | Activity (Pseudomonas aeruginosa [11]): Resistant | Activity (Pseudomonas aeruginosa [12]): Resistant | Activity (Pseudomonas aeruginosa [13]): Resistant | Activity (Pseudomonas aeruginosa [14]): Resistant | Activity (Pseudomonas aeruginosa [15]): Susceptible | Activity (Pseudomonas aeruginosa [16]): Susceptible | Activity (Pseudomonas aeruginosa [17]): Susceptible

CN(CCCCN(C)C[C@@H](O)CO[C@@H]1[C@@H](O)[C@H](N)C[C@H](N)[C@H]1O[C@H]1O[C@H](CN)[C@@H](O)[C@H](O)[C@H]1N)C[C@@H](O)CO[C@@H]1[C@@H](O)[C@H](N)C[C@H](N)[C@H]1O[C@H]1O[C@H](CN)[C@@H](O)[C@H](O)[C@H]1N
MIC (Pseudomonas aeruginosa [18]): 8 µg/mL (≈ 9.16 µM) | MIC (Staphylococcus aureus [19]): 16 µg/mL (≈ 18.3 µM) | MIC (Pseudomonas aeruginosa [20]): 8 µg/mL (≈ 9.16 µM) | MIC (Staphylococcus aureus [21]): 1 µg/mL (≈ 1.15 µM) | MIC (Pseudomonas aeruginosa [22]): 12.5 µg/mL (≈ 14.3 µM) | MIC (Pseudomonas aeruginosa [23]): 6.3 µg/mL (≈ 7.22 µM) | MIC (Pseudomonas aeruginosa [24]): 6.3 µg/mL (≈ 7.22 µM) | MIC (Pseudomonas aeruginosa [25]): 6.3 µg/mL (≈ 7.22 µM) | MIC (Pseudomonas aeruginosa [26]): 6.3 µg/mL (≈ 7.22 µM) | MIC (Pseudomonas aeruginosa [27]): 12.5 µg/mL (≈ 14.3 µM) | MIC (Pseudomonas aeruginosa [28]): 6.3 µg/mL (≈ 7.22 µM) | MIC (Pseudomonas aeruginosa [29]): > 32 µg/mL | MIC (Pseudomonas aeruginosa [30]): 16 µg/mL (≈ 18.3 µM) | MIC (Pseudomonas aeruginosa [31]): 16 µg/mL (≈ 18.3 µM) | MIC (Pseudomonas aeruginosa [32]): 16 µg/mL (≈ 18.3 µM) | MIC (Pseudomonas aeruginosa [33]): 8 µg/mL (≈ 9.16 µM) | MIC (Enterococcus faecalis): > 50 µg/mL | MIC (Escherichia coli): 4 µg/mL (≈ 4.58 µM) | MIC (Pseudomonas aeruginosa [34]): > 32 µg/mL | MIC (Pseudomonas aeruginosa [35]): 32 µg/mL (≈ 36.7 µM) | MIC (Pseudomonas aeruginosa [36]): 8 µg/mL (≈ 9.16 µM) | MIC (Pseudomonas aeruginosa [37]): 8 µg/mL (≈ 9.16 µM) | MIC (Pseudomonas aeruginosa [38]): 16 µg/mL (≈ 18.3 µM)
